Screening data deposited in PubChem BioAssay by Johns Hopkins Ion Channel Center.
Only some compounds are listed: those with a hit (about 3.5% of all), similar ones and a draw of the others.
MrgX1 antagonist: human MrgX1 receptor antagonism, primary screen | MRGX1-HEK293 calcium flux, Fluo-4, BAM8-22 antagonism; active compounds read low | B-score at 10 µM | Q96LB2 | 310,000 tested, 1.3% active;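 active = calcium-response B-score plate-corrected more than 3 library SD below zero, starting fluorescence within 5 deviations, no agonist response on first addition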;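 note: peak minus trough fluorescence over baseline after final BAM8-22 challenge near maximal dose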
Target sequence (Q96LB2 whole entry, looked up): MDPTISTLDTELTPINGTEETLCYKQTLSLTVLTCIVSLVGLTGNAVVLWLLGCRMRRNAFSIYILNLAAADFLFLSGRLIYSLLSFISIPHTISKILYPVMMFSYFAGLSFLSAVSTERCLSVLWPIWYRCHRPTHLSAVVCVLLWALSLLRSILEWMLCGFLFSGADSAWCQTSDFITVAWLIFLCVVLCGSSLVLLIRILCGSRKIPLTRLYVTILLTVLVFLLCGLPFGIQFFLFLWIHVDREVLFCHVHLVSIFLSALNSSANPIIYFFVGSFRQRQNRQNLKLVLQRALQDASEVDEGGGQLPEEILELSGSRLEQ
RGS4 block: human RGS4 inhibition; P49798; HEK293 M3R/RGS4 inducible, Fluo-4 calcium flux; active compounds read high; triggered by carbachol at its EC20; B-score at 10 µM; 310,000 tested, 0.45% active;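 active = B-score, a plate-corrected calcium signal, over three deviations above library mean, with baseline fluorescence within five deviations of library mean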;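 note: RGS4 expression induced by doxycycline in cells with stable M3 receptor; B-score is computed from the integrated fluorescence ratio over baseline after carbachol; higher B-score means a larger calcium signal and so more RGS4 inhibition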
Target sequence (P49798 whole entry, looked up): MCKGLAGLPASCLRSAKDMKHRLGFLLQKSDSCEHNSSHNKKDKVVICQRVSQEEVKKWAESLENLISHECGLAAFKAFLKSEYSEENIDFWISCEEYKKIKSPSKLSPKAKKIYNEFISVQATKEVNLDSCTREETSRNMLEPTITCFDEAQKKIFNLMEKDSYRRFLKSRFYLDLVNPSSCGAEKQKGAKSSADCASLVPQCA
RGS4 act: potentiators or activators of RGS4. HEK293 M3R/inducible RGS4, carbachol calcium flux Fluo4; active compounds read low. B-score at 10 µM. 310,000 tested, 0.92% active. AID 463111;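 active = B-score of the integrated calcium signal more than 4 SD below the library mean, with starting fluorescence not abnormally high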;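 note: negative B-score means reduced calcium response which marks RGS4 activation or potentiation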
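Test system: HEK293 cells with stable M3R and inducible RGS4; also added: carbachol at ECmax as muscarinic agonist stimulus; schedule: dye loading 30 min 37 °C, buffer rest 30 min RT; technique: kinetic calcium fluorescence imaging with Fluo4-AM dye, 2 µM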
MrgX1 agonist: human MrgX1 receptor agonism, primary screen. Q96LB2. MrgX1-HEK293 cells, Fluo-4 calcium fluorescence, agonist mode; active compounds read high. B-score at 10 µM. 310,000 tested, 0.44% active;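 active = calcium response B-score plate-corrected fluorescence ratio at least 3 library SD, with starting fluorescence B-score inside 5 SD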
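Material: MrgX1-expressing HEK293 cells; input: 15,000 cells per well; doses: test compound given as first of three sequential additions; schedule: overnight plating before 1 h dye loading; technique: Fluo-4 NW calcium-flux fluorescence, kinetic read; evaluation: baseline-normalised fluorescence change ratio, B-scored; control set: plate-wise positive and negative controls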
MrgX1 allo act: human MrgX1 positive allosteric modulation, primary screen; Q96LB2; MrgX1-HEK293, Fluo-4 calcium flux, FDSS; active compounds read high; B-score at 10 µM; 310,000 tested, 0.63% active;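 active = plate-corrected calcium response at least 3 library SD above typical, normal starting fluorescence, not activating the receptor alone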;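 note: compound read alongside a low EC10 to EC30 dose of BAM8-22 agonist; peak minus trough fluorescence over baseline measured at the second addition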
Of the large screens only hits and unclear results are named; the others gave an inactive call.

CC(Cc1ccccc1)NC(=O)CN1C(=O)c2ccccc2S1(=O)=O (stereo unspecified)	none
CCOC(=O)Cc1nnc(Nc2cc(C)ccc2C)c2ccccc12	none
CC1(C)CC(=O)C(C2=NC3(CCCCC3)Cc3ccccc32)=C(O)C1	none
O=C(c1ccccc1Br)N1N=C(c2ccccc2)CC1c1ccccc1F (stereo unspecified)	RGS4 act -8
COc1ccc(-c2ccc(=O)n(Cc3cccc(Cl)c3)n2)cc1	MrgX1 allo act 7.85
Cc1c(CCC(=O)NCCCn2ccnc2)c(=O)oc2cc3occ(C(C)(C)C)c3cc12	RGS4 act -7.3
COc1ccc(CCNC(=O)C(=O)NCC2CCCN2S(=O)(=O)c2ccccc2)cc1OC (stereo unspecified)	RGS4 act -9.41
CC(C)NC(=O)CN(C(=O)CCC(=O)Nc1nccs1)c1ccc2c(c1)OCO2	none
Cc1ccc(/C=C/C2=Cc3c(sc(NC(=O)CSc4n[nH]c(N)n4)c3C#N)C(C)(C)C2)o1	MrgX1 antagonist -5.4
CCN1CCN(Cc2ccc(NC(=O)c3cc(NC(=O)C(=O)c4c[nH]c5ccccc45)cc(OC)c3)cc2C(F)(F)F)CC1	none
Cc1ccc([N+](=O)[O-])cc1N(CC(=O)N1CCCCC1)S(C)(=O)=O	MrgX1 allo act 7.5
COc1ccc(-n2c3c(cc(C(=O)N4CCC(C)CC4)c2=O)C(=O)CC(C)(C)C3)cc1	none
CC1=NOC(=O)/C1=C\c1ccc(-c2cccc(Cl)c2)o1	RGS4 act -8.95
O=C1Nc2ccccc2C(=O)N2C[C@@H](O)C[C@H]12	none
CCN1C(=O)[C@H]2[C@@H](c3ccc(-c4ccc(C(C)=O)cc4)cc3)N3CCC[C@@]3(C(=O)OC)[C@H]2C1=O	none
CN1C(=O)C(O)(CC(=O)/C=C\c2ccc3c(c2)OCO3)c2ccccc21 (stereo unspecified)	MrgX1 antagonist -5.38
Cc1cccc(NS(=O)(=O)c2ccc(NC(=O)CN(c3cc([N+](=O)[O-])ccc3C)S(C)(=O)=O)cc2)c1	RGS4 block 6.6
Cc1c(C(=O)NCCCN2CCOCC2)sc2nc(-c3ccccc3)cn12	MrgX1 antagonist -7.3
Cc1cccc(N(C)S(=O)(=O)c2ccc3c(c2)C(C)(C)C(=O)N3C)c1	none
O=C1NCCSC1c1ccccc1 (stereo unspecified)	none
Cc1cccc(NC(=S)NC2CCSc3ccccc32)c1 (stereo unspecified)	none
Cn1c(=O)c2c(nc(N/N=C/c3ccc(OC(=O)c4ccco4)cc3)n2Cc2ccccc2Cl)n(C)c1=O	none
CC12CCC(C/C1=N/OC(=O)c1cccc([N+](=O)[O-])c1)C2(C)C (stereo unspecified)	MrgX1 allo act 9.84
COc1ccc(-c2csc3ncnc(NCCCO)c23)cc1	MrgX1 agonist 33
CCOc1ccc(C(C)=O)cc1N1C(=O)C2C3C=CC(O3)C2C1=O (stereo unspecified)	MrgX1 agonist 32
COc1ccc([N+](=O)[O-])cc1N(CC(=O)NC1CCCCC1)S(C)(=O)=O	none
Cc1ccc(-n2cc(-c3ccc([N+](=O)[O-])cc3)[nH]c2=S)c(C)c1	MrgX1 allo act 9.7
COc1cccc(-c2c(C(=O)N/N=C(\C)c3ccco3)nnn2-c2nonc2N)c1	none
C=CCC(O)(CCN1CCCCC1)c1ccccc1 (stereo unspecified)	none
CCOC(=O)c1cnc2ccc(C(=O)OC)cc2c1NCCc1ccc(OC)c(OC)c1	MrgX1 antagonist -6.4
COc1ccc(CNC(=O)C(c2ccc(C)cc2)N(Cc2cccs2)C(=O)c2ccc3c(c2)OCCO3)cc1 (stereo unspecified)	RGS4 act -7.5
O=C(NCCCn1ccnc1)C1c2ccccc2Oc2ccccc21	RGS4 act -7.4
COc1ccc(/C=C/C(=O)N(Cc2cccs2)C2CCS(=O)(=O)C2)cc1 (stereo unspecified)	RGS4 act -7.45
Cc1ccc(-n2c(SCC(=O)N/N=C/c3c(C)nn(-c4ccccc4)c3C)nc3ccccc3c2=O)cc1	MrgX1 antagonist -6.4
CCOc1cc(N2CCOCC2)c(OCC)cc1NC(=O)CN1C(=O)NC(C)(C2CC2)C1=O (stereo unspecified)	MrgX1 antagonist -4.7
c1ccc(Cn2c[n+](Cc3ccccc3)c3ccccc32)cc1	none
COc1cc([N+](=O)[O-])cc(/C=N/NC(=O)c2cc(-c3ccccc3)nc3ccccc23)c1O	MrgX1 allo act 10
CC(=O)Oc1cccc(/C=c2\sc3nc(-c4ccco4)nn3c2=O)c1	none
COc1ccc(C(=O)N2c3ccccc3C=CC2C#N)cc1 (stereo unspecified)	RGS4 act -7.4
COc1ccc(CNC(=O)CN2CCC(NC(=O)c3ccccc3C)CC2)cc1	none
Cc1ccc(CSc2nnc(SCC(=O)N/N=C/c3ccc(C(=O)O)cc3)s2)cc1	MrgX1 antagonist -5.2
COc1ccccc1-c1ccc(/C=C2/C=C(C)OC2=O)o1	none
N#C/C(C(N)=O)=c1/ccc2c(c1)N1C3=C(CCCC3)CC3CCCCC31N=2 (stereo unspecified)	RGS4 act -8.8
Cc1c(Br)c([N+](=O)[O-])nn1C(C)C(=O)N1CCc2ccccc2C1 (stereo unspecified)	RGS4 act -9.3
CCCC(C)NC(=O)c1cc(C(=O)OC)cc([N+](=O)[O-])c1 (stereo unspecified)	MrgX1 antagonist -5.2
O=C(c1cc(Cl)nc2ccccc12)N1CCN(S(=O)(=O)c2cccc(C(F)(F)F)c2)CC1	none
COc1ccc(NC(=O)C2CC(=O)N(CCc3ccc(Cl)cc3)C2)cc1 (stereo unspecified)	none
COCCN(C(=O)Cc1cccs1)C(C(=O)NCc1ccc(OC)cc1)c1ccc(C(C)C)cc1 (stereo unspecified)	RGS4 act -6.99
O=C(NNC(=S)Nc1ccc(F)cc1F)c1ccco1	none
COC(=O)c1cc2occc2n1Cc1nc(-c2ccccc2Cl)oc1C	RGS4 act -7.5
Cc1ccn2c(Nc3ccc4c(c3)OCO4)c(-c3ccc(O)cc3)nc2c1	none
COc1cc(C(=O)N2CCN(C(=O)c3ccco3)CC2)c([N+](=O)[O-])cc1OC	none
Cc1ccc2nc(N3C(=O)C(O)=C(C(=O)c4cc5ccccc5o4)C3c3cccs3)sc2c1 (stereo unspecified)	MrgX1 antagonist -5.6
CCCCOc1ccc(/C=N/NC(=O)c2csc(C)c2C)cc1	RGS4 act -8.6
CCCCN(C(=O)c1ccc(NC(=O)C(C)C)cc1)c1ccccc1	none
Cc1c(NC(=O)Nc2ccc(C(C)(C)C)cc2)c(=O)n(-c2ccccc2)n1C	none
COc1ccc(S(=O)(=O)Nc2c(C)cccc2C)cc1-n1cnnn1	none
CCN(CC)CCCNC(=O)C1c2ccccc2Oc2ccccc21	RGS4 act -7.3
O=C(CCc1nc(-c2ccccc2)c(-c2ccccc2)o1)OCc1ccc(Cl)cc1	none
CCN(CC)CCNC(=O)c1cc([N+](=O)[O-])c(N(C)C)cc1OC	none
CC(=O)CCc1oc2ccc(C)cc2c1-c1ccc(C)o1	none
O=C(Cn1ncc2c3ccccc3n(Cc3ccccc3)c2c1=O)NCCCN1CCCC1=O	MrgX1 antagonist -8.09
c1ccc(-c2ccccc2OCCCCN2CCCCCC2)cc1	RGS4 act -7
c1ccc(-c2ccc(CN3CCN(c4ncccn4)CC3)cc2)cc1	RGS4 act -6.99
